In the library only some 4.3% were active in any assay of this set; here they are far more common.
TAAR1 agonist – human TAAR1 agonism | 360,000 compounds, 0.99% hits | CHO RD-HGA16 TAAR1, Fluo-8 calcium fluorescence; vehicle wells 0%, saturating PEA agonist 100% | activation, % at 3 µM | AID 624467;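 active = activation above the mean activation of all test compounds in the run plus 3 SD, cut at about 38% in these data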
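Test system: RD-HGA16 (CHO) cells co-expressing Gα16 and hTAAR1; dosing: one-point dosing at 3 µM (nominal); timing: 17-24 h seeding, 75 min 37 °C dye, 30 min RT; signal: kinetic Fluo-8 calcium fluorescence; read-out basis: % activation relative to PEA EC100 response; controls: DMSO and PEA EC100; replicates: n 1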
OX1R antag-1 – antagonists of human orexin 1 receptor (OX1R) | O43613 | OX1R-expressing cells, FRET antagonist read-out | inhibition, % at 6.6 µM | 330,000 compounds, 1.8% hits; in the data active = inhibition mostly above about 38%, no sharp cut-off; inactive = mostly below about 40%;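 also: 0% = agonist challenge alone and 100% = reference antagonist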
Target sequence (O43613 whole entry, looked up): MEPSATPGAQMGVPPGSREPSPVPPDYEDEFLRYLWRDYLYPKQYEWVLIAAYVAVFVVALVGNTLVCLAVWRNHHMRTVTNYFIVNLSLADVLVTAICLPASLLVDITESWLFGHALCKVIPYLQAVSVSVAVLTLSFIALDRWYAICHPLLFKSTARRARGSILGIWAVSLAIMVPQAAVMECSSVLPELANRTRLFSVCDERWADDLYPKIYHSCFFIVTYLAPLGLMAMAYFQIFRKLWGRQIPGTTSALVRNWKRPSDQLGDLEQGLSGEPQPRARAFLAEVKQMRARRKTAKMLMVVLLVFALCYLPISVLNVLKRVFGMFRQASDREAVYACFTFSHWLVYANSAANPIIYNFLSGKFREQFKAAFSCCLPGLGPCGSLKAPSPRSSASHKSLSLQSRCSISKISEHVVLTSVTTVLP
GalR3 antag – human GalR3 antagonism | inhibition, % at 3 µM | 360,000 compounds, 0.44% hits | O60755 | AID 651719 | HEK293 GalR3-CNG cAMP membrane potential fluorescence; galR3 body fused to GalR1 C-terminus;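 active = inhibition above the screen-wide average plus 3 SD, cut at about 13% in these data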;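 also: forskolin and galanin both at EC90 stimulate the cells; cAMP rise reported by CNG channel membrane potential dye signal; 0% = forskolin plus galanin with DMSO and 100% = forskolin alone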
Target sequence (O60755 1-299 limits assumed): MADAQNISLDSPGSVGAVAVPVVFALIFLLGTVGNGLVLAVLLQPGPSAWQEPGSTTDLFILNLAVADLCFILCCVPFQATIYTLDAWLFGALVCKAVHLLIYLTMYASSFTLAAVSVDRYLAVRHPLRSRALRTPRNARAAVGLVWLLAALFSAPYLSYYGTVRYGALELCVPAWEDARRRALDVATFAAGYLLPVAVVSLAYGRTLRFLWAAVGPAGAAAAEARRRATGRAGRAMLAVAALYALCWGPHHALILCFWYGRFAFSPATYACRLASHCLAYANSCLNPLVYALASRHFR
CHO parental Ca – counter-screen for OX1R antagonists: effect in parental CHO cells. parental CHO-K1, ATP-induced calcium, Fluo-8 fluorescence. inhibition, % at 5.6 µM. 330,000 compounds, 0.63% hits. AID 463079;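 active = inhibition above that plate's mean sample inhibition plus 3 SD, cut at about 26% in these data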;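 also: 0% = ATP-challenged DMSO wells and 100% = DMSO wells without ATP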
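test system = CHO parental line | reagent = ATP stimulus | measured by = intracellular calcium via Fluo-8 no-wash fluorescent dye | control set = ATP and no-ATP DMSO wells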
OX1R antag-2 – antagonists of human orexin 1 receptor. 330,000 compounds, 0.43% hits. inhibition, % at 5 µM. AID 434989. O43613. CHO/OX1R cells, Fluo-8 calcium fluorescence, orexin A;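 active = inhibition above its plate's threshold, mean inhibition of all tested compounds on the plate plus 3 SD, cut at about 37% in these data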;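 also: 0% = orexin A challenge wells and 100% = SB-334867-A antagonist wells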
TAAR1 antagonist – human TAAR1 antagonism; Q96RJ0; CHO RD-HGA16 TAAR1, Fluo-8 calcium fluorescence, antagonist; inhibition, % at 3 µM; 360,000 compounds, 1.5% hits;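 active = inhibition above a per-plate cutoff, the mean inhibition of test compounds on that plate plus 3 SD, cut at about 49% in these data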;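 also: 0% = DMSO plus EC80 beta-PEA response and 100% = DMSO alone without agonist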
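Assay system: RD-HGA16 CHO cells with stable hTAAR1 and Gα16 / Reagent: EC80 β-phenethylamine stimulus / Doses: 3 µM, single point / Timing: dye loading 75 min at 37 °C, then 30 min room temperature / Measured by: Fluo-8 intracellular calcium dye fluorescence, real-time kinetic reads / Controls: vehicle wells and EC80 agonist wells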
TAAR1 nonsel count – nonselective antagonist in TAAR1 antagonist counter-screen; counterscreen cell line, calcium fluorescence, antagonist mode; AID 651780; shares compounds with TAAR1 antagonist; inhibition, % at 3 µM; 2,400 compounds, 77% hits; in the data active = inhibition above about 22%;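 also: CHO-Ga16 host cells stimulated with ATP at an EC80 level; 0% = agonist EC80 plus vehicle and 100% = vehicle without agonist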
TAAR1 ant conf – human TAAR1 antagonism, confirmed. shares compounds with TAAR1 antagonist. inhibition, % at 3 µM. 2,400 compounds, 40% hits. TAAR1-expressing cells, fluorescence antagonist read-out. AID 651785; in the data active = inhibition above about 49%;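 also: CHO-Ga16 host cells challenged with agonist PEA near its EC80; 0% = agonist at EC80 plus vehicle and 100% = vehicle with no agonist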
Ga16 ag counter – nonselective Ga16 agonist in TAAR1 antagonist counter-screen; shares compounds with TAAR1 antagonist; AID 651953; Ga16-expressing cells, calcium fluorescence, agonist counterscreen; activation, % at 3 µM; 2,400 compounds, 18% hits; in the data active = activation above about 12%;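 also: 0% = vehicle wells and 100% = saturating stimulus response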
TAAR1 ag count – activates human TAAR1 in antagonist counter-screen; shares compounds with TAAR1 antagonist; hTAAR1 cell line, fluorescence activation, agonist mode; activation, % at 3 µM; 2,400 compounds, 2% hits; in the data active = activation above about 37%;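 also: CHO cells stably expressing TAAR1 with calcium dye readout; 0% = DMSO vehicle and 100% = full agonist response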
GalR3 antag conf – confirmation of human galanin receptor 3 antagonists; AID 652245; 1,600 compounds, 59% hits; shares compounds with GalR3 antag; inhibition, % at 3 µM; HEK293 GalR3 CNG cAMP biosensor, membrane potential fluorescence; galR3 fused to GalR1 carboxy tail; challenged with forskolin and galanin at EC90;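 active = inhibition above the primary screen's cutoff, the mean inhibition of all screened compounds plus 3 SD, cut at about 13% in these data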;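 also: 0% = forskolin plus galanin and 100% = forskolin alone with DMSO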
CNG parental – counter-screen for GalR3 antagonists: nonspecific agonists in parental HEK-CNG cells | 1,600 compounds, 10% hits | shares compounds with GalR3 antag | AID 652268 | activation, % at 3 µM | HEK293-CNG parental cells, cAMP membrane potential fluorescence; normalised: DMSO wells 0%, forskolin wells 100%; in the data active = activation above about 1.3%
* = called active by the depositor; nt = no result shown.

SMILES | TAAR1 agonist | OX1R antag-1 | GalR3 antag | CHO parental Ca | OX1R antag-2 | TAAR1 antagonist | TAAR1 nonsel count | TAAR1 ant conf | Ga16 ag counter | TAAR1 ag count | others
COc1ccc(C#Cc2ccc(C3=CC(=O)CC(C)(C)C3=O)cc2)cc1 | 5 | nt | -6 | nt | nt | 81* | 28* | 43 | 4 | 3
COc1cccc(-c2csc(N3CCN(C(=O)Nc4ccc(F)cc4)CC3)n2)c1 | 11 | 15 | -9 | 13 | 12 | 79* | 55* | 64* | 11 | 6
COc1ccccc1CCn1cnc(-c2ccc(F)cc2)c1CC(C)C | 27 | nt | -5 | nt | nt | 63* | 29* | 62* | 11 | 66*
COc1ccc(CN(C)C(=O)c2cc(-c3ccc(OC)c(OC)c3)nc3ccccc23)c(OC)c1 | 1 | nt | 3 | nt | nt | 80* | 26* | 49* | 4 | 3
COc1ccc(CN(C)C(=O)Cn2cnc3c(OCc4ccccc4)ncnc32)cc1OC | 1 | 9 | -5 | -20 | -28 | 3 | nt | nt | nt | nt
CCCCC(=O)Nc1ccc(C(=O)Nc2ccc(S(=O)(=O)N3CCCC3)cc2)cc1 | nt | 19 | -7 | 4 | -9 | nt | 12 | nt | 6 | nt
Cc1nc2ccccc2c2oc(C(=O)NCC3COc4ccccc4O3)cc12 (configuration not stated) | 4 | 85* | 2 | 41* | 10 | 54* | 35* | 42 | 9 | 8
O=C1CC2c3cc(-c4cc5ccccc5o4)ccc3CCN2C(=O)CN1Cc1ccccc1 (configuration not stated) | 5 | nt | 9 | nt | nt | 54* | 27* | 40 | 5 | 6
O=C1Nc2cnc(Cl)nc2Nc2ccccc21 | 0 | nt | -5 | nt | nt | -20 | nt | nt | nt | nt
CCOc1ccc2nc(NC(=O)CS(=O)(=O)c3ccc(C)cc3)sc2c1 | 6 | 35 | -2 | -15 | -17 | 55* | 20 | 38 | 2 | 3
O=C(Nc1ccc(Cc2ccc(NC(=O)Nc3cccnc3)cc2)cc1)Nc1cccnc1 | 2 | nt | -1 | nt | nt | -37 | nt | nt | nt | nt
Cc1cc(Br)c(OCc2ccc(C(=O)N/N=C/c3ccc[nH]3)cc2)c(Br)c1 | nt | 12 | 61* | -19 | 0 | nt | 14 | nt | 3 | nt | GalR3 antag conf=12;CNG parental=0
COc1ccc(-c2ccc3c(n2)CCCN3S(=O)(=O)c2c(C)noc2C)cc1 | 0 | nt | -9 | nt | nt | -7 | nt | nt | nt | nt
COc1ccc(CCNC(=O)c2cc(-c3ccccc3)c(N3CCOCC3)s2)cc1OC | 1 | 23 | -5 | -1 | -7 | 67* | 25* | 41 | 4 | 1
C=CCOC(=O)C1=C[C@H](c2cn(C(C)=O)c3ccccc23)C[C@H](OCc2ccc(CO)cc2)O1 | 24 | 13 | -7 | -5 | 1 | 75* | 38* | 52* | 11 | 17
Cc1cc(NCCO)nc(-n2nc(C)cc2C)n1 | 1 | 1 | 13* | 0 | 9 | 57* | -3 | -4 | 2 | 2 | GalR3 antag conf=0;CNG parental=0
COc1ccc2c(c1)C(SCC(=O)NCCc1ccc(Cl)cc1)CC(C)(C)O2 (configuration not stated) | 6 | 22 | -2 | 2 | -20 | 62* | 18 | 43 | 6 | 35
O=C(O)CCCC(=O)Nc1cccc([N+](=O)[O-])c1 | 3 | 19 | -8 | -11 | -8 | 0 | nt | nt | nt | nt
Cc1ccc(-c2cc(C(=O)N(C)CC(=O)Nc3ccccc3Br)c3ccccc3n2)o1 | 14 | 12 | 4 | -8 | -31 | 66* | 34* | 50* | 12* | 13
CC1(C2CC(=O)c3c(O)ccc(O)c3C2)OCCO1 (configuration not stated) | 0 | nt | 2 | nt | nt | -3 | nt | nt | nt | nt
CN(C)C(=O)N1CCN(C(=O)[C@H](CCc2ccccc2)NC(=O)[C@H]2O[C@@H](n3cnc4c(N)ncnc43)[C@H](O)[C@@H]2O)CC1 | 1 | nt | -8 | nt | nt | -5 | nt | nt | nt | nt
CC(C)NC(=O)/C(C#N)=C\c1ccc(N(C)C)o1 | 28 | 25 | -9 | -1 | -8 | 21 | nt | nt | nt | nt
COc1cc(CN2CCN(Cc3ccc([N+](=O)[O-])cc3)CC2)c([N+](=O)[O-])cc1OC | 6 | 39 | -5 | 0 | -24 | -2 | nt | nt | nt | nt
Nc1cccc(/C=C/c2ccncc2)c1 | 7 | 5 | -10 | -20 | -1 | -27 | nt | nt | nt | nt
COc1c(F)c(F)c(C(=O)Nc2cccc(Cl)c2N2CCOCC2)c(F)c1F | 23 | 24 | 4 | -25 | -32 | 72* | 17 | 31 | 6 | 19
O=C(NCCOc1ccc(F)cc1)c1ccccc1SCc1ccccc1 | 10 | 21 | -6 | -3 | -21 | 60* | 30* | 53* | 7 | 3
CC(C)(C)c1cc(C(=O)NCc2cc(F)cc3c2OCOC3)n(Cc2ccccc2)n1 | 4 | 20 | 1 | -12 | -19 | 81* | 34* | 55* | 5 | 2
CCN(CC)C(=O)OCCc1cc2ccccc2c(=O)o1 | 1 | 4 | nt | -9 | -12 | 19 | nt | nt | nt | nt | GalR3 antag conf=1;CNG parental=0

High-throughput results (PubChem BioAssay)
